# Assay results from PMC4245176 (Journal of Chemical Information and Modeling, 2014).
# “Also recorded” adds a separate entry of the source.
# Tests used:
# [1] = test system: HIV-1_89BZ167; experiment: PBMC-based HIV-1 replication assay; format: cell-based; conditions: HIV-1 replication in primary human PBMCs
# How it was run: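 Fresh human PBMCs from HIV-1/HBV-seronegative donors were stimulated with 4 μg/mL PHA for 48–72 h and kept in 20 U/mL rhIL-2. Cells from ≥2 donors were pooled at 5 × 10^4 cells/well and infected with 89BZ167 (subtype B, CXCR4-tropic) at MOI ≅0.1 with nine compound concentrations (triplicate wells) for 7 days. Supernatant RT activity gave infection as % of compound-free control, from which IC50 was derived.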
# [2] = test system: peripheral blood mononuclear cells (PBMCs); experiment: MTS cytotoxicity assay in PBMCs; format: cell-based, human; conditions: up to the highest test concentration of 100 μM
# How it was run: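 Cytotoxicity was read by MTS addition alongside the 7-day HIV-1 infection of pooled PHA/IL-2-stimulated human PBMCs (5 × 10^4 cells/well, nine compound concentrations, triplicate wells). The maximum concentration tested was 100 μM. CC50 is the half-maximal cytotoxic concentration. TI = CC50/IC50, with IC50 taken from the RT-based antiviral readout against 89BZ167.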
# [3] = target: HIV-1NL4-3 CA protein (Human immunodeficiency virus type 1 group M subtype B, UniProt P12493); experiment: SPR direct binding to immobilized CA
# How it was run: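 CA was amine-coupled at 100 μg/mL in sodium acetate pH 4.5 onto an EDC/sulfo-NHS-activated GLH chip, with a nonspecific-antibody reference surface. A 10 mM DMSO stock of test compound was serially diluted 2-fold to 18.75–300 μM in PBS-T pH 7.4 with 5% DMSO. One-shot kinetics ran at 100 μL/min, 2 min association and 2 min dissociation. Buffer and reference responses were subtracted, and data were fitted to a 1:1 model.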
# [4] = target: HIV-1 CA Ile37Ala (Human immunodeficiency virus type 1 group M subtype B, UniProt P12493, I169A); experiment: SPR binding site analysis, mutant CA; conditions: 50 μM compound, equilibrium response normalized to theoretical Rmax
# How it was run: (§1)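 Wild-type and Ala-mutant CA were amine-coupled to a GLH chip at 100 μg/mL in sodium acetate pH 4.5, after EDC (0.2 M)/sulfo-NHS (0.05 M) activation for 5 min at 25 °C, then capped with 1 M ethanolamine pH 8.0. Test compound was injected at 100 μL/min with a 2 min association. Rmax assumed 1:1 per surface. Responses from 12 replicate injections per surface were analysed.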
# [5] = target: HIV-1 CA Lys170Ala (Human immunodeficiency virus type 1 group M subtype B, UniProt P12493, K302A); experiment: SPR binding site analysis, mutant CA; conditions: 50 μM compound, equilibrium response normalized to theoretical Rmax
# How it was run: as §1
# [6] = target: HIV-1 CA Asn139Ala (Human immunodeficiency virus type 1 group M subtype B, UniProt P12493, N271A); experiment: SPR binding site analysis, mutant CA; conditions: 50 μM compound, equilibrium response normalized to theoretical Rmax
# How it was run: as §1
# [7] = target: HIV-1 CA Gln179Ala (Human immunodeficiency virus type 1 group M subtype B, UniProt P12493, Q311A); experiment: SPR binding site analysis, mutant CA; conditions: 50 μM compound, equilibrium response normalized to theoretical Rmax
# How it was run: as §1
# [8] = target: HIV-1 CA Ser41Ala (Human immunodeficiency virus type 1 group M subtype B, UniProt P12493, S173A); experiment: SPR binding site analysis, mutant CA; conditions: 50 μM compound, equilibrium response normalized to theoretical Rmax
# How it was run: as §1
# [9] = target: HIV-1 CA Pro38Ala (Human immunodeficiency virus type 1 group M subtype B, UniProt P12493, P170A); experiment: SPR binding site analysis, mutant CA; conditions: 50 μM compound, equilibrium response normalized to theoretical Rmax
# How it was run: as §1
# [10] = target: HIV-1 CA Arg173Ala (Human immunodeficiency virus type 1 group M subtype B, UniProt P12493, R305A); experiment: SPR binding site analysis, mutant CA; conditions: 50 μM compound, equilibrium response normalized to theoretical Rmax
# How it was run: as §1
structure (smiles),measurement,setting,value
"O=[N+]([O-])c1cccc(-c2nc3c4cc(I)ccc4c4ccccc4c3[nH]2)c1 [Compound 34, 5-iodo-2-(3-nitrophenyl)-1H-phenanthro[9,10-d]imidazole]",improvement in antiviral potency over I-XW-053 (compound 1),[1],11 fold
same,toxicity / viability of PBMCs,[2],no toxicity; also recorded: not toxic
same,Kd,[3],11.8 ± 4.7 µM
same,effect of mutation on compound binding versus wild-type CA,[4],no effect
same,effect of mutation on compound binding versus wild-type CA,[5],loss of favorable interactions; also recorded: major effect
same,effect of mutation on compound binding versus wild-type CA,[6],no effect
same,effect of mutation on compound binding versus wild-type CA,[7],loss of favorable interactions
same,effect of mutation on compound binding versus wild-type CA,[8],loss of favorable interactions
same,effect of mutation on compound binding versus wild-type CA,[9],increase the interaction
same,effect of mutation on compound binding versus wild-type CA,[10],increase the interaction
